Test results reported in ChEMBL document CHEMBL1147346, “Isolation of pseudoprototimosaponin AIII from rhizomes of Anemarrhena asphodeloides and its hypoglycemic activity in streptozotocin-induced diabetic mice” (1993).

Key:
Pancreas = assay: Stimulation of immunoreactive insulin release in perfused Wistar rat pancreas at 1 mg/ml for 10 mins by radioimmunoassay; format: functional
Method in brief: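 Male Wistar rat pancreas (6–7 weeks) perfused via celiac artery with KRB pH 7.4, 0.5% BSA, 2% dextran, 2.8 mM glucose basal, 95% O2/5% CO2. Stimulated with 16.7 mM glucose ± 1 mg/ml test agent for 10 min. Portal vein effluent insulin measured by radioimmunoassay. n = 7.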

Mus musculus [1] = assay: Hypoglycemic activity in fasted po dosed streptozotocin-induced diabetic ddY mouse assessed as decrease in blood glucose level after 6 hrs by glucose oxidase method; format: functional; conditions: for ED50: read-out: ID50 (the source's name)
Method in brief: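 Male ddY mice given streptozotocin 150 mg/kg iv in saline via tail vein, used 1 or 4 weeks later; fasting glucose >150 mg/dl after 13–14 h fast. Graded doses. Percent fall computed from glucose before and after dosing versus 85 mg/dl normal mean. ID50 with 95% confidence limits from dose-inhibition curves; 7–12 mice per point, mean ± SEM.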

Mus musculus [2] = assay: Effect on blood glucose level in fasted ddY mouse at 50 mg/kg, ip after 6 hrs by glucose oxidase method; format: functional, organism-based; set-up: dose 50 mg/kg
Method in brief: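 Non-diabetic male ddY mice, 7–8 weeks of age (33–41 g), fasted; 50 mg/kg given ip. Blood glucose measured by glucose oxidase on a glucose analyzer.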

Mus musculus [3] = assay: Hypoglycemic activity in fasted alloxan monohydrate-induced diabetic ddY mouse assessed as decrease in blood glucose level at 50 mg/kg, ip after 6 hrs by glucose oxidase method; format: functional; set-up: scale not given: the % may be the effect or the level left; conditions: route intraperitoneal
Method in brief: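 Male ddY mice given alloxan monohydrate 90 mg/kg iv bolus in saline via tail vein, used 1 or 4 weeks later; fasting glucose >150 mg/dl after 13–14 h fast. Dosed 50 mg/kg ip; saline control. Glucose oxidase read-out. Percent fall = (A − B)/(A − 85) × 100, A and B being glucose before and 6 h after injection. Means ± SEM, n = 5–10.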

Activity (Mus musculus [1]) | SMILES | Activity (Pancreas) | ED50 (Mus musculus [1]) | Activity (Mus musculus [2]) | Activity (Mus musculus [3])
Dose-dependent effect | C[C@@H](CCC1(O)O[C@H]2C[C@H]3[C@@H]4CC[C@@H]5C[C@@H](O[C@@H]6O[C@H](CO)[C@H](O)[C@H](O)[C@H]6O[C@@H]6O[C@H](CO)[C@@H](O)[C@H](O)[C@H]6O)CC[C@]5(C)[C@H]4CC[C@]3(C)[C@H]2[C@@H]1C)CO[C@@H]1O[C@H](CO)[C@@H](O)[C@H](O)[C@H]1O (stereo partly specified) [PROTOTIMOSAPONIN AIII] | 59.7 ng/mL | 6.62 mg/kg | Dose-dependent effect | 73.4%
– | C[C@H]1CC[C@@]2(OC1)O[C@H]1C[C@H]3[C@@H]4CC[C@@H]5C[C@@H](O[C@@H]6O[C@H](CO)[C@H](O)[C@H](O)[C@H]6O[C@@H]6O[C@H](CO)[C@@H](O)[C@H](O)[C@H]6O)CC[C@]5(C)[C@H]4CC[C@]3(C)[C@H]1[C@@H]2C [TIMOSAPONIN AIII] | – | – | – | 64.5%
Dose-dependent effect | CC1=C(CC[C@H](C)CO[C@@H]2O[C@H](CO)[C@@H](O)[C@H](O)[C@H]2O)O[C@H]2C[C@H]3[C@@H]4CC[C@@H]5C[C@@H](O[C@@H]6O[C@H](CO)[C@H](O)[C@H](O)[C@H]6O[C@@H]6O[C@H](CO)[C@@H](O)[C@H](O)[C@H]6O)CC[C@]5(C)[C@H]4CC[C@]3(C)[C@@H]12 [PSEUDOPROTOTIMOSAPONIN AIII] | – | 4.33 mg/kg | – | 82.8%
Dose-dependent effect | COc1ccc(Cl)cc1C(=O)NCCc1ccc(S(=O)(=O)NC(=O)NC2CCCCC2)cc1 [GLYBURIDE] | – | 0.33 mg/kg | – | –
